Measured values taken from ChEMBL document CHEMBL3616444, “Design, synthesis and pharmacological evaluation of pyrimidobenzothiazole-3-carboxylate derivatives as selective L-type calcium channel blockers” (Bioorg Med Chem, 2015).

Key:
Rattus norvegicus [1] = test: Antihypertensive activity in Norwegian albino rat model of DOCA-salt-induced hypertension assessed as inhibition of systolic blood pressure at 10 mg/kg, po after 9 hrs by non-invasive tail cuff method relative to control; type: functional
In short: (§1)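 DOCA-salt hypertensive rats; systolic pressure by tail cuff after 10 mg/kg, recorded hourly from 0 to 10 h; percent inhibition computed. Data as mean ± SEM, repeated-measures ANOVA.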

Rattus norvegicus [2] = test: Antihypertensive activity in Norwegian albino rat model of DOCA-salt-induced hypertension assessed as inhibition of systolic blood pressure at 10 mg/kg, po after 4 hrs by non-invasive tail cuff method relative to control; type: functional; in short: as §1
Rattus norvegicus [3] = test: Antihypertensive activity in Norwegian albino rat model of DOCA-salt-induced hypertension assessed as inhibition of systolic blood pressure at 10 mg/kg, po after 5 hrs by non-invasive tail cuff method relative to control; type: functional; in short: as §1
Rattus norvegicus [4] = test: Antihypertensive activity in Norwegian albino rat model of DOCA-salt-induced hypertension assessed as inhibition of systolic blood pressure at 10 mg/kg, po after 6 hrs by non-invasive tail cuff method relative to control; type: functional; in short: as §1
Rattus norvegicus [5] = test: Antihypertensive activity in Norwegian albino rat model of DOCA-salt-induced hypertension assessed as inhibition of systolic blood pressure at 10 mg/kg, po after 1 hr by non-invasive tail cuff method relative to control; type: functional; in short: as §1
Rattus norvegicus [6] = test: Antihypertensive activity in Norwegian albino rat model of DOCA-salt-induced hypertension assessed as inhibition of systolic blood pressure at 10 mg/kg, po after 2 hrs by non-invasive tail cuff method relative to control; type: functional; in short: as §1
Rattus norvegicus [7] = test: Antihypertensive activity in Norwegian albino rat model of DOCA-salt-induced hypertension assessed as inhibition of systolic blood pressure at 10 mg/kg, po after 3 hrs by non-invasive tail cuff method relative to control; type: functional; in short: as §1
[8] = target: Myosin light chain kinase, smooth muscle (Homo sapiens, UniProt Q15746); test: Inhibition of MLCK (unknown origin) incubated for 15 mins using [gamma-32P]-ATP by scintillation counting method
Myosin light chain kinase, smooth muscle, sequence (Q15746 whole entry): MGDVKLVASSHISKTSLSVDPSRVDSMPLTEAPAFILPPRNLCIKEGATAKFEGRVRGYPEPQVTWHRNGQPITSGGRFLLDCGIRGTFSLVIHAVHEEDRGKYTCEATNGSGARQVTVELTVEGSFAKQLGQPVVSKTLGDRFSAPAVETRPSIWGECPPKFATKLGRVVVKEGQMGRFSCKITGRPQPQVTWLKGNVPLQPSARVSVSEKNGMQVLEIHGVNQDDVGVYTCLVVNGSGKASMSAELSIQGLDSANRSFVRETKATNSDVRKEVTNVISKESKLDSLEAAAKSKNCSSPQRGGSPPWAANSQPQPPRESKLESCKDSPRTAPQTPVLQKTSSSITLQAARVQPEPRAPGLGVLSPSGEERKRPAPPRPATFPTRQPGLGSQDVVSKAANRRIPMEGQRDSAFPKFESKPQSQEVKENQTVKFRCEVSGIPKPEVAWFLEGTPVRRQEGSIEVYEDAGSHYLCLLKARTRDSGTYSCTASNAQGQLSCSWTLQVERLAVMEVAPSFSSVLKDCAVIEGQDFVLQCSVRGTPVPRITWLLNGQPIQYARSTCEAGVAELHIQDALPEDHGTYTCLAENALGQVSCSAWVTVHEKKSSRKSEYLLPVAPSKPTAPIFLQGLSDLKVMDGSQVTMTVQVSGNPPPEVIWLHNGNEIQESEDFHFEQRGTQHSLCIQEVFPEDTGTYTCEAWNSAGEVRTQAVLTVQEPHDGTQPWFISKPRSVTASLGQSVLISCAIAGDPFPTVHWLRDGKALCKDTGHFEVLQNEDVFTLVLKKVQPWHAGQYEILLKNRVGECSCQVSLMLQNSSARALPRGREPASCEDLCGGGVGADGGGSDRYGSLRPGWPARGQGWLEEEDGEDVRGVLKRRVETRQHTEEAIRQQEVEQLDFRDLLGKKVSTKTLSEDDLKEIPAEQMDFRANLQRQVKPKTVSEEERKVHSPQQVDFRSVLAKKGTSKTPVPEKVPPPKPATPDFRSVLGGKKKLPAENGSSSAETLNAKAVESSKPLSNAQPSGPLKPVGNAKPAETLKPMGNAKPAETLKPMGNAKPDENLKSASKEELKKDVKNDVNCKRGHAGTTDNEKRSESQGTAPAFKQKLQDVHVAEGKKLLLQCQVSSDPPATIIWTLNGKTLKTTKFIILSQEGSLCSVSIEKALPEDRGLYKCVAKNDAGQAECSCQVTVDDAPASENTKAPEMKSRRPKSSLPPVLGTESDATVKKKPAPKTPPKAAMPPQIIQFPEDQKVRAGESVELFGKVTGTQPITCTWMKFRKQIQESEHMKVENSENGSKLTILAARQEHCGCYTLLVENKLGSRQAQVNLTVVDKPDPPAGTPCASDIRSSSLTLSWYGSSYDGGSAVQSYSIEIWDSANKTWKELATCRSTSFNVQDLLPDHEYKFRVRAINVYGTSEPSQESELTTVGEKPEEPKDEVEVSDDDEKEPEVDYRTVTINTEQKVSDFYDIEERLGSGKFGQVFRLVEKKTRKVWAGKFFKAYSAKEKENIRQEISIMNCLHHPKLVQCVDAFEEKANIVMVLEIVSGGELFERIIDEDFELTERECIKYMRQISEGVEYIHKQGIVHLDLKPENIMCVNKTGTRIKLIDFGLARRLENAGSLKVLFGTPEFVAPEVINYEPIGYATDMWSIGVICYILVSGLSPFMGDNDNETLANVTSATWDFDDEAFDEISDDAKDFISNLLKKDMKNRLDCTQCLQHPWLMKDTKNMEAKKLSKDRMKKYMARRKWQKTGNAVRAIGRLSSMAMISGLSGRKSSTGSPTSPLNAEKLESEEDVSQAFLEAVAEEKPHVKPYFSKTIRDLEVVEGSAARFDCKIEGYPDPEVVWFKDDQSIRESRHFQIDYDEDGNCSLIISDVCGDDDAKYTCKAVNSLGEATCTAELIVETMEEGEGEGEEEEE
In short: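 Active MLCK thawed on ice with kinase assay and dilution buffers and substrate; reaction with γ-32P-ATP incubated 15 min at 30 °C in a water bath, spotted on phosphocellulose P81 paper, washed three times ~10 min in 1% phosphoric acid. Radioactivity by scintillation counting, blank-corrected cpm converted to specific activity (nmol/min/mg); IC50 from log plots, at least five determinations per concentration.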

Rattus norvegicus [9] = test: Antihypertensive activity in Norwegian albino rat model of DOCA-salt-induced hypertension assessed as inhibition of systolic blood pressure at 10 mg/kg, po after 7 hrs by non-invasive tail cuff method relative to control; type: functional; in short: as §1
Rattus norvegicus [10] = test: Antihypertensive activity in Norwegian albino rat model of DOCA-salt-induced hypertension assessed as inhibition of systolic blood pressure at 10 mg/kg, po after 10 hrs by non-invasive tail cuff method relative to control; type: functional; in short: as §1
[11] = Inhibition of porcine kidney ACE assessed as reduction in hippuryl-histidyl-leucine hydrolysis to hippuric acid release incubated for 30 mins high-throughput colorimetric method; parameters: species or system Sus scrofa
In short: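 Porcine kidney ACE in 1 M sodium borate buffer pH 8.2 with 0.3 M NaCl and 5 mM HHL substrate (stock); 37 °C for 30 min, stopped with 1 M HCl. Released hippuric acid complexed with pyridine and benzene sulfonyl chloride, cooled on ice, yellow colour read at 410 nm; IC50 from log plots, at least five determinations per concentration.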

Rattus norvegicus [12] = test: Antihypertensive activity in Norwegian albino rat model of DOCA-salt-induced hypertension assessed as inhibition of systolic blood pressure at 10 mg/kg, po after 8 hrs by non-invasive tail cuff method relative to control; type: functional; in short: as §1
Rattus norvegicus [13] = test: Antihypertensive activity in Norwegian albino rat assessed as inhibition of systolic blood pressure at 10 mg/kg, po after 4 hrs by invasive carotid artery cannulation method relative to control; type: functional
Rattus norvegicus [14] = test: Gastrointestinal toxicity in Norwegian rat assessed as ulcerative index at 50 mg/kg, po after 17 hrs; type: organism-based; conditions: in vivo
Rattus norvegicus [15] = test: Antihypertensive activity in Norwegian albino rat assessed as inhibition of systolic blood pressure at 10 mg/kg, po after 0.15 hrs by invasive carotid artery cannulation method relative to control; type: functional
Rattus norvegicus [16] = test: Antihypertensive activity in Norwegian albino rat assessed as inhibition of systolic blood pressure at 10 mg/kg, po after 3 hrs by invasive carotid artery cannulation method relative to control; type: functional
Rattus norvegicus [17] = test: Antihypertensive activity in Norwegian albino rat assessed as inhibition of systolic blood pressure at 10 mg/kg, po after 0.3 hrs by invasive carotid artery cannulation method relative to control; type: functional
Rattus norvegicus [18] = test: Antihypertensive activity in Norwegian albino rat assessed as inhibition of systolic blood pressure at 10 mg/kg, po after 2 hrs by invasive carotid artery cannulation method relative to control; type: functional
Rattus norvegicus [19] = test: Antihypertensive activity in Norwegian albino rat assessed as inhibition of systolic blood pressure at 10 mg/kg, po after 1 hr by invasive carotid artery cannulation method relative to control; type: functional
physchem = conditions: buffer, pH 7.4

Row | IC50 ([8]; read-out: IC50) [µM] | IC50 [11] [µM] | IC50 ([8]; read-out: pIC50 (converted)) [µM] | SMILES | inhibition in vivo at 10 mg/kg (Rattus norvegicus [1]) [%] | inhibition in vivo at 10 mg/kg (Rattus norvegicus [2]) [%] | inhibition in vivo at 10 mg/kg (Rattus norvegicus [3]) [%] | inhibition in vivo at 10 mg/kg (Rattus norvegicus [4]) [%] | inhibition in vivo at 10 mg/kg (Rattus norvegicus [5]) [%] | inhibition in vivo at 10 mg/kg (Rattus norvegicus [6]) [%] | inhibition in vivo at 10 mg/kg (Rattus norvegicus [7]) [%] | inhibition in vivo at 10 mg/kg (Rattus norvegicus [9]) [%] | inhibition in vivo at 10 mg/kg (Rattus norvegicus [10]) [%] | inhibition in vivo at 10 mg/kg (Rattus norvegicus [12]) [%] | also measured
1 | > 100 | > 100 | – | Cc1cc(C)nc(Nc2nc3ccccc3s2)n1 | 8.89 | 1.33 | 5.33 | 7.11 | 0.44 | 0 | 0.44 | 8.44 | 8.89 | 8.44 | –
2 | > 100 | > 100 | – | CC(=O)c1c(C)nc(Nc2nc3ccccc3s2)nc1C | 7.96 | 2.21 | 5.31 | 7.08 | 0.88 | 0.44 | 0.88 | 7.52 | 8.41 | 7.52 | –
3 | 18.2 | > 100 | 5490 | CCOC(=O)C1=C(C)NC(OC)N(CC(=O)c2ccc(OC)cc2)C1c1ccc(Cl)cc1 (stereo not drawn) | – | – | – | – | – | – | – | – | – | – | –
4 | 9.8 | > 100 | 10200 | COC(=O)C1=C(C)N=C2Sc3ccccc3N2C1c1ccccc1Cl (stereo not drawn) | 31.4 | 18.1 | 22.6 | 24.8 | 1.77 | 2.65 | 14.6 | 27 | 33.6 | 28.8 | –
5 | 9.1 | > 100 | 11000 | COC(=O)C1=C(C)N=C2Sc3ccccc3N2C1c1ccc(Cl)cc1 (stereo not drawn) | 38 | 24.8 | 28.8 | 28.8 | 2.65 | 11.5 | 14.6 | 31.4 | 40.3 | 33.6 | inhibition in vivo at 10 mg/kg (Rattus norvegicus [13]): 49.6%; UI (Rattus norvegicus [14]): 0.36; inhibition in vivo at 10 mg/kg (Rattus norvegicus [15]): 2.21%; inhibition in vivo at 10 mg/kg (Rattus norvegicus [16]): 31%; inhibition in vivo at 10 mg/kg (Rattus norvegicus [17]): 4.42%; inhibition in vivo at 10 mg/kg (Rattus norvegicus [18]): 24.8%; inhibition in vivo at 10 mg/kg (Rattus norvegicus [19]): 15.9%; logD (physchem): 5.44
6 | 4.3 | > 100 | 23300 | COC(=O)C1=C(C)N=C2Sc3ccccc3N2C1c1ccccc1O (stereo not drawn) | 43.8 | 24.1 | 26.3 | 33 | 3.57 | 8.48 | 19.6 | 36.6 | 46.4 | 42 | –
7 | 4.21 | > 100 | 23800 | COC(=O)C1=C(C)N=C2Sc3ccccc3N2C1c1ccc(O)cc1 (stereo not drawn) | 40.8 | 25.4 | 29.4 | 34.2 | 3.51 | 7.89 | 19.7 | 38.2 | 42.1 | 39.5 | –
8 | 4.37 | > 100 | 22900 | COC(=O)C1=C(C)N=C2Sc3ccccc3N2C1c1ccc(N(C)C)cc1 (stereo not drawn) | 31.4 | 18.1 | 22.6 | 24.8 | 1.77 | 2.65 | 14.6 | 27 | 33.6 | 28.8 | –
9 | 10.8 | > 100 | 9260 | CCOC(=O)C1=C(C)N=C2Sc3ccccc3N2C1c1ccccc1Cl (stereo not drawn) | 31.4 | 18.1 | 22.6 | 24.8 | 1.77 | 2.65 | 14.6 | 27 | 33.6 | 28.8 | –
10 | > 100 | > 100 | – | CCc1nc(Nc2nc3ccccc3s2)nc(C)c1C(C)=O | 8.44 | 1.33 | 6.22 | 7.56 | 0.44 | 0 | 0.44 | 8 | 8.89 | 8 | –
11 | 41.3 | > 100 | 2420 | CCOC(=O)C1=C(C)NC(OC)N(CC(=O)c2ccc(Cl)cc2)C1c1ccc(Cl)cc1 (stereo not drawn) | – | – | – | – | – | – | – | – | – | – | –
12 | 15.2 | > 100 | 6580 | CCOC(=O)C1=C(C)NC(OC)N(CC(=O)c2ccc(Cl)cc2)C1c1ccc(O)cc1 (stereo not drawn) | – | – | – | – | – | – | – | – | – | – | –
13 | 9.8 | > 100 | 10.2 | CCOC(=O)C1=C(C)NC(OC)N(CC(=O)c2ccc(OC)cc2)C1c1ccc(O)cc1 (stereo not drawn) | – | – | – | – | – | – | – | – | – | – | –
14 | 4.1 | > 100 | 24.4 | CCOC(=O)C1=C(C)NC(OC)N(CC(=O)c2ccc(OC)cc2)C1c1ccc(OC)cc1 (stereo not drawn) | – | – | – | – | – | – | – | – | – | – | –
15 | 31.3 | > 100 | 3190 | CCOC(=O)C1=C(C)NC(OC)N(CC(=O)c2ccccc2)C1c1ccc(Cl)cc1 (stereo not drawn) | – | – | – | – | – | – | – | – | – | – | –
16 | 19.2 | > 100 | 5210 | CCOC(=O)C1=C(C)NC(OC)N(CC(=O)c2ccccc2)C1c1ccc(C)cc1 (stereo not drawn) | – | – | – | – | – | – | – | – | – | – | –
17 | 5.1 | > 100 | 19.6 | CCOC(=O)C1=C(C)NC(OC)N(CC(=O)c2ccc(OC)cc2)C1c1ccc(C)cc1 (stereo not drawn) | – | – | – | – | – | – | – | – | – | – | –
18 | 30.3 | > 100 | 3300 | CCOC(=O)C1=C(C)NC(OC)N(CC(=O)c2ccc(Cl)cc2)C1c1ccc(OC)cc1 (stereo not drawn) | – | – | – | – | – | – | – | – | – | – | –
19 | 29.2 | > 100 | 3420 | CCOC(=O)C1=C(C)NC(OC)N(CC(=O)c2ccc(Cl)cc2)C1c1ccc(C)cc1 (stereo not drawn) | – | – | – | – | – | – | – | – | – | – | –
20 | 23.3 | > 100 | 4290 | CCOC(=O)C1=C(C)NC(OC)N(CC(=O)c2ccccc2)C1c1ccccc1 (stereo not drawn) | – | – | – | – | – | – | – | – | – | – | –
21 | 33.3 | > 100 | 3000 | CCOC(=O)C1=C(C)NC(OC)N(CC(=O)c2ccc(Cl)cc2)C1c1ccccc1 (stereo not drawn) | – | – | – | – | – | – | – | – | – | – | –
22 | 7.4 | > 100 | 13.5 | CCOC(=O)C1=C(C)NC(OC)N(CC(=O)c2ccccc2)C1c1ccc(OC)cc1 (stereo not drawn) | – | – | – | – | – | – | – | – | – | – | –
23 | 13.3 | > 100 | 7.52 | CCOC(=O)C1=C(C)NC(OC)N(CC(=O)c2ccc(OC)cc2)C1c1ccccc1 (stereo not drawn) | – | – | – | – | – | – | – | – | – | – | –
24 | 10.2 | > 100 | 9.8 | CCOC(=O)C1=C(C)NC(OC)N(CC(=O)c2ccccc2)C1c1ccc(O)cc1 (stereo not drawn) | – | – | – | – | – | – | – | – | – | – | –
25 | – | – | – | CC(C)Cc1ccc(C(C)C(=O)O)cc1 (stereo not drawn) [IBUPROFEN] | – | – | – | – | – | – | – | – | – | – | UI (Rattus norvegicus [14]): 1.97
